Measured values reported in paper PMC6039259 (Nature medicine, 2018).

How the values were obtained:
[1] = test system: α-syn PFF injected C57BL6 mice; experiment: Intrastriatal α-syn PFF mouse model of sporadic PD; type: in vivo
[2] = test system: human dopaminergic (DA) neurons; experiment: Direct α-syn PFF toxicity in human DA neurons; type: cell-based; details: direct treatment of DA neurons, NLY01 1 µM, human α-syn PFF 5 µg/ml
Outline: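 Viability is read three ways: alamarBlue per kit protocol, LDH activity in culture medium measured spectrophotometrically, and trypan blue counting. For trypan blue, neurons are trypsin-dissociated to single cells and mixed 1:1 with dye. Live and dead cells are counted on an automated cell counter, with three wells per condition.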

human DA neurons = experiment: α-syn PFF-ACM toxicity in human DA neurons; type: cell-based; details: NLY01 applied to the α-syn PFF treated microglia; alamarBlue, LDH, trypan blue, 5 days
[3] = test system: astrocytes of ventral midbrain; experiment: qPCR of astrocytes from ventral midbrain of α-syn PFF injected mice; type: in vivo
hA53T α-syn Tg mice = experiment: hA53T α-synuclein transgenic mouse model; type: in vivo
primary microglia = experiment: α-syn PFF-induced activation of primary microglia; type: cell-based, mouse
Outline: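 Primary mouse microglia, CD11b-selected from P1 mixed glia, are pretreated with test compound (1 μM), then given α-syn PFF (1 μg/ml). PFF is endotoxin-depleted recombinant mouse α-syn, stirred a week at 37 °C and sonicated. For qPCR, total RNA is normalized to β-actin by 2^−ΔΔCt, with n=3 independent cultures. Cytokines in medium collected 18 hrs post-PFF are measured by mouse cytokine ELISA array.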

[4] = NLY01 accumulation in brain / BBB penetration; type: in vivo, mice
human recombinant GLP-1R = human recombinant GLP-1R (Homo sapiens, UniProt P43220); experiment: cAMP production in GLP-1R transfected HEK-293/CRE-LUC/GLP1R cells; type: cell-based
[5] = test system: murine primary cortical cultures; experiment: α-syn PFF-ACM toxicity in murine primary cortical neurons; type: cell-based, mouse
Outline: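 Cortical neurons from E15.5 CD1 embryos are grown in B-27 Neurobasal medium on poly-L-lysine. ACM is made by giving astrocytes 24 h of α-syn PFF-MCM, with or without test compound on the microglia. It is collected with protease inhibitors, concentrated about 50X (10 kDa cutoff) and dosed at 15 μg/ml total protein. Nuclei are stained with Hoechst (7 μM) and PI (2 μM) and counted by computer, relative to control wells.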

primary astrocytes = experiment: A1 astrocyte induction by α-syn PFF-MCM in primary astrocytes; type: cell-based, mouse
Outline: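 Primary microglia and astrocytes come from P1 CD1 mouse whole brains. Mixed glia are grown 13 days, then split by CD11b positive selection: the bound fraction is microglia and the pour-off is astrocytes. Microglia get α-syn PFF with PBS or test compound (1 μM). Their conditioned medium is applied to astrocytes for 24 hrs, and GFAP is measured by immunoblot.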

[6] = 3 mg/kg s.c. twice a week for five months

Sequence of human recombinant GLP-1R (P43220 24-463): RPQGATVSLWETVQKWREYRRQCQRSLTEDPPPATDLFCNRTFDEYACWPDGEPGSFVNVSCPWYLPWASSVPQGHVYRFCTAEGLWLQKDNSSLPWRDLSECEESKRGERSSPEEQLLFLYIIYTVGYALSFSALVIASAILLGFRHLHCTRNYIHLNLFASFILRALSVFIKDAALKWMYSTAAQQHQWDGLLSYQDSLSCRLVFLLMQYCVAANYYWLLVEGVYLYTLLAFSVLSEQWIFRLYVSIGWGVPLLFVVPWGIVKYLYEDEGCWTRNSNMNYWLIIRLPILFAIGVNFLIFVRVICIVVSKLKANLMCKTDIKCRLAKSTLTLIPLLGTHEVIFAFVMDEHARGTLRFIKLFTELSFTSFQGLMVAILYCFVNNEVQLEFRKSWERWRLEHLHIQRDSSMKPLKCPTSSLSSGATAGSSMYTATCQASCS

Substance: His-Gly-Glu-Gly-Thr-Phe-Thr-Ser-Asp-Leu-Ser-Lys-Gln-Met-Glu-Glu-Glu-Ala-Val-Arg-Leu-Phe-Ile-Glu-Trp-Leu-Lys-Asn-Gly-Gly-Pro-Ser-Ser-Gly-Ala-Pro-Pro-Pro-Ser-Cys(PEG50K)-NH2 [NLY01, pegylated [Cys^40]Exendin-4]
- Triton X-100 insoluble α-syn and p-α-syn ser129, western blot [1, 6]: significantly reduces
- α-syn PFF induced reduction in striatal TH immunoreactivity and striatal TH and DAT protein [1, 6]: rescued
- p-α-syn ser129 immunoreactivity in striatum, ventral midbrain and TH neurons ([1]; 3 mg/kg s.c. twice a week for five months, from one month after α-syn PFF): significantly reduces
- α-syn PFF induced loss of TH and Nissl positive neurons in the SNpc ([1]; 3 mg/kg s.c. twice a week for five months, n=10): prevented
- ipsilateral amphetamine induced rotation ([1]; 5 mg/kg amphetamine i.p., six months after α-syn PFF): prevented
- α-syn PFF induced GFAP immunoreactivity and GFAP level in the ventral midbrain ([1]; immunohistochemistry and western blot): blocked
- α-syn PFF induced mRNA for Il1a, Il1b, Tnfα, C1qa, Il6 in ventral midbrain ([1]; qPCR, n=4): blocked
- behavioral deficits in accelerating rotarod test and pole test ([1]; six months after α-syn PFF): significantly reduces the behavioral deficits
- contralateral forepaw touches, cylinder test ([1]; six months after α-syn PFF): restored
- increase in grooming time and reduction in rearing, cylinder test ([1]; six months after α-syn PFF): restored
- Iba-1 immunoreactivity and microglial density in the SNpc ([1]; six months post injection): significantly reduces
- protection against α-syn PFF induced cell death (alamarBlue, LDH, trypan blue) [2]: fails to protect
- α-syn PFF-ACM induced cell death (human DA neurons): significantly prevents
- α-syn PFF induced A1 astrocyte specific transcripts [3]: prevented
- induction of C3 mRNA in isolated astrocytes ([3]; n=4): blocks
- prolongation of lifespan (hA53T α-syn Tg mice; 3 mg/kg s.c. twice a week from six months of age, n=20): over 100 days
- p-α-syn ser129 immunoreactivity, aggregated α-syn and ubiquitin immunoreactivity (hA53T α-syn Tg mice; 3 mg/kg, brainstem): reduction
- microglial and astrocytic activation (Iba-1, GFAP immunoreactivity) (hA53T α-syn Tg mice; brainstem): significantly attenuates
- increase of C3 mRNA (hA53T α-syn Tg mice; ten-month-old hA53T α-syn Tg mice): prevented
- uptake of α-syn PFF in microglia (primary microglia): does not interfere
- α-syn PFF induced C1q and TNFα release into media, western blot (primary microglia; NLY01 1 µM pretreatment): significantly inhibited
- α-syn PFF induced protein levels of IL-1α, TNFα, IL-1ß, C1q, ELISA (primary microglia; NLY01 1 μM pretreatment, MCM 18 hrs after α-syn PFF): reduced
- α-syn PFF induced mRNA for Il1a, Il1b, Tnfα, C1qa, Il6, qPCR (primary microglia; NLY01 1 μM pretreatment, α-syn PFF 1 μg/ml): significantly reduces
- α-syn PFF induced cytokines (IL-1α, TNFα, IL-1ß, IL-6, leptin), ELISA cytokine array (primary microglia; primary microglia, α-syn PFF 1 µg/ml): reduces
- NF-kB pathway (primary microglia; α-syn PFF-induced NF-kB nuclear translocation and phosphorylation): inhibits
- brain levels ([4]; ten-month-old hA53T Tg mice, 3 mg/kg): reaches high brain levels
- blood-brain barrier penetration ([4]; wild type (WT) mice): efficiently penetrates the blood-brain barrier
- biologic activity in vitro relative to Exendin-4 (human recombinant GLP-1R): comparable biologic activity
- α-syn PFF-ACM induced cell death ([5]; NLY01 (1 µM) applied to the α-syn PFF treated microglia, Hoechst/PI, 48 hrs): significantly prevents
- p-α-syn ser129 levels induced by α-syn PFF-ACM ([5]; pretreatment of NLY01 in microglia): significantly reduced
- α-syn PFF-MCM induced GFAP (primary astrocytes; NLY01 1 μM, 24 hrs, immunoblot): blocked
- induction of A1 astrocytic specific markers (primary astrocytes; NLY01 treatment of microglia, but not that of astrocytes): prevents
